In ChEMBL document CHEMBL1121371, “Antihypertensive 5,6-diarylpyridazin-3-ones” (1980):

Experiments:
Rattus norvegicus [1] = assay: Antihypertensive activity in spontaneously hypertensive rats, measured as average blood pressure at 100 mg/kg, p.o. before predose; No significant lowering of blood pressure; type: functional, organism-based; set-up: dose 100 mg/kg
Rattus norvegicus [2] = assay: Antihypertensive activity in spontaneously hypertensive rats was measured as average blood pressure at 100 mg/kg, p.o. after 24 hours of postdose-1.; type: functional; conditions: route oral
How it was run: (§1)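 Spontaneously hypertensive rats aged 12 to 16 weeks, in groups of five with systolic pressure of 170 mmHg or more. Oral dosing as a solution or suspension in 0.25% methylcellulose, 5 mL/kg, with a vehicle control group. Tail-cuff systolic pressure was read predose and 4 and 24 h after each of two doses. Values were compared with predose by Student's t test.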

Rattus norvegicus [3] = assay: Antihypertensive activity in spontaneously hypertensive rats was measured as average blood pressure at 100 mg/kg, po after 24 hours of postdose-2; type: functional; how it was run: as §1
Rattus norvegicus [4] = assay: Antihypertensive activity in spontaneously hypertensive rats was measured as average blood pressure at 100 mg/kg, p.o. after 4 hours of postdose-1.; type: functional; conditions: route oral; how it was run: as §1
Rattus norvegicus [5] = assay: Antihypertensive activity in spontaneously hypertensive rats was measured as average blood pressure at 100 mg/kg, p.o. after 4 hours of postdose-2; type: functional; conditions: route oral; how it was run: as §1
Rattus norvegicus [6] = assay: Antihypertensive activity in spontaneously hypertensive rats was measured as average blood pressure at 100 mg/kg, p.o. before predose; type: functional; conditions: route oral; how it was run: as §1

SMILES	BP (Rattus norvegicus [1])	also measured
Cc1ccc(-c2nnc(O)c(C#N)c2-c2ccc(C)cc2)cc1	Not significant	–
CC(=O)c1c(-c2ccc(Cl)cc2)c(-c2ccc(Cl)cc2)nn(CC(O)CNC(C)C)c1=O (configuration not stated)	Not significant	–
COc1ccc(-c2c(-c3ccccc3)c(-c3ccccc3)nn(CCO)c2=O)cc1OC	Not significant	–
CCCC(=O)c1c(-c2ccc(Cl)cc2)c(-c2ccc(Cl)cc2)nn(C(C)CO)c1=O (configuration not stated)	Not significant	–
CC(=O)c1c(-c2ccccc2)c(-c2ccccc2)nn(C)c1=O	Not significant	–
N#Cc1c(O)nnc(-c2ccc(Cl)c(Cl)c2)c1-c1ccc(Cl)c(Cl)c1	Not significant	–
CCCC(=O)c1c(-c2ccc(Cl)cc2)c(-c2ccc(Cl)cc2)nn(CCO)c1=O	Not significant	–
CCC(=O)c1c(-c2ccc(Cl)cc2)c(-c2ccc(Cl)cc2)nn(CCO)c1=O	Not significant	–
N#Cc1c(-c2ccc(Cl)cc2)c(-c2ccc(Cl)cc2)nn(CCCC(=O)O)c1=O	–	BP (Rattus norvegicus [2]): 204 mmHg; BP (Rattus norvegicus [3]): 180 mmHg; BP (Rattus norvegicus [4]): 202 mmHg; BP (Rattus norvegicus [5]): 175 mmHg; BP (Rattus norvegicus [6]): 215 mmHg
O=C(O)CCCn1nc(-c2ccccc2)c(-c2ccccc2)c(-c2ccccc2)c1=O	Not significant	–
CCOC(=O)CCCn1nc(-c2ccc(Cl)cc2)c(-c2ccc(Cl)cc2)c(C#N)c1=O	Not significant	–
CC(=O)c1c(O)nnc(-c2ccc(F)cc2)c1-c1ccc(F)cc1	Not significant	–
CC(O)c1c(-c2ccccc2)c(-c2ccccc2)nn(CCO)c1=O (configuration not stated)	Not significant	–
CCOC(=O)Cn1nc(-c2ccc(OC)cc2)c(-c2ccc(OC)cc2)c(C(C)=O)c1=O	Not significant	–
COc1ccc(OC)c(-c2c(O)nnc(-c3ccccc3)c2-c2ccccc2)c1	Not significant	–
CCOC(=O)N1CCN(CCn2nc(-c3ccc(Cl)cc3)c(-c3ccc(Cl)cc3)c(C(C)=O)c2=O)CC1	–	BP (Rattus norvegicus [2]): 182 mmHg; BP (Rattus norvegicus [3]): 183 mmHg; BP (Rattus norvegicus [4]): 186 mmHg; BP (Rattus norvegicus [5]): 151 mmHg; BP (Rattus norvegicus [6]): 200 mmHg
C=Cn1nc(-c2ccc(Cl)cc2)c(-c2ccc(Cl)cc2)c(C(C)=O)c1=O	Not significant	–
Oc1nnc(-c2ccccc2)c(-c2ccccc2)c1-c1ccc(Br)cc1	Not significant	–
CC(=O)c1c(-c2ccc(Cl)cc2)c(-c2ccc(Cl)cc2)nn(CC(O)CCl)c1=O (configuration not stated)	Not significant	–
CCn1nc(-c2ccc(Cl)cc2)c(-c2ccc(Cl)cc2)c(C(C)=O)c1=O	Not significant	–
CC(=O)c1c(-c2ccc(Cl)cc2)c(-c2ccc(Cl)cc2)nn(CCI)c1=O	Not significant	–

SMILES	BP (Rattus norvegicus [1])	also measured
COc1ccc(-c2nnc(O)c(C(C)=O)c2-c2ccc(OC)cc2)cc1	Not significant	–
CC(=O)c1c(-c2ccc(Cl)cc2)c(-c2ccc(Cl)cc2)nn(CCNC(C)C)c1=O	–	BP (Rattus norvegicus [2]): 181 mmHg; BP (Rattus norvegicus [3]): 176 mmHg; BP (Rattus norvegicus [4]): 211 mmHg; BP (Rattus norvegicus [5]): 143 mmHg; BP (Rattus norvegicus [6]): 216 mmHg
Cn1nc(-c2ccccc2)c(-c2ccccc2)c(C#N)c1=O	Not significant	–
CC(=O)c1c(-c2ccc(Cl)cc2)c(-c2ccc(Cl)cc2)nn(CC(N)=O)c1=O	Not significant	–
CC(=O)Cn1nc(-c2ccc(Cl)cc2)c(-c2ccc(Cl)cc2)c(C#N)c1=O	Not significant	–
Cc1ccc(-c2nnc(O)c(-c3ccccc3)c2-c2ccc(C)cc2)cc1	Not significant	–
N#Cc1c(-c2ccc(F)cc2)c(-c2ccc(F)cc2)nn(CCO)c1=O	Not significant	–
Cc1ccc(-c2c(O)nnc(-c3ccccc3)c2-c2ccccc2)cc1	Not significant	–
CC(=O)Nc1ccc(-c2c(-c3ccc(Cl)cc3)c(-c3ccc(Cl)cc3)nn(CCO)c2=O)cc1	Not significant	–
O=c1c(-c2ccccc2)c(-c2ccc(Cl)cc2)c(-c2ccc(Cl)cc2)nn1CCO	Not significant	–
O=S(=O)(c1ccccc1)c1c(O)nnc(-c2ccccc2)c1-c1ccccc1	Not significant	–
CC(=O)c1c(-c2ccc(Cl)cc2)c(-c2ccc(Cl)cc2)nn(CCCN(C)C)c1=O	Not significant	–
CC(=O)c1c(-c2ccc(Cl)cc2)c(-c2ccc(Cl)cc2)nn(CCCCCO)c1=O	Not significant	–
CC(=O)c1c(-c2ccc(Cl)cc2)c(-c2ccc(Cl)cc2)nn(CCN2CCCCC2)c1=O	–	BP (Rattus norvegicus [2]): 163 mmHg; BP (Rattus norvegicus [3]): 176 mmHg; BP (Rattus norvegicus [4]): 180 mmHg; BP (Rattus norvegicus [5]): 165 mmHg; BP (Rattus norvegicus [6]): 192 mmHg
CC(=O)c1c(O)nnc(-c2ccccc2)c1-c1ccccc1	Not significant	–
COc1ccc(OC)c(-c2c(-c3ccccc3)c(-c3ccccc3)nn(CCO)c2=O)c1	Not significant	–
CC(=O)c1c(-c2ccc(Cl)cc2)c(-c2ccc(Cl)cc2)nn(CC(=O)O)c1=O	Not significant	–
CCOC(=O)c1c(-c2ccc(Cl)cc2)c(-c2ccc(Cl)cc2)nn(CCO)c1=O	Not significant	–
COc1ccc(-c2c(O)nnc(-c3ccccc3)c2-c2ccccc2)cc1	Not significant	–
CC(=O)c1c(-c2ccccc2)c(-c2ccccc2)nn(CCCC(=O)O)c1=O	Not significant	–
Oc1nnc(-c2ccccc2)c(-c2ccccc2)c1-c1ccccc1	Not significant	–

SMILES	BP (Rattus norvegicus [1])	also measured
Oc1nnc(-c2ccccc2)c(-c2ccccc2)c1-c1cccc(Cl)c1	Not significant	–
COc1ccc(-c2nn(CCO)c(=O)c(C#N)c2-c2ccc(OC)cc2)cc1	Not significant	–
COc1cc(-c2c(O)nnc(-c3ccc(Cl)cc3)c2-c2ccc(Cl)cc2)cc(OC)c1OC	Not significant	–
CC(=O)c1c(-c2ccc(Cl)cc2)c(-c2ccc(Cl)cc2)nn(CC[N+](C)(C)C)c1=O	Not significant	–
CC(=O)c1c(-c2ccc(Cl)cc2)c(-c2ccc(Cl)cc2)nn(CC(C)O)c1=O (configuration not stated)	Not significant	–
O=C(c1ccccc1)c1c(-c2ccccc2)c(-c2ccccc2)nn(CCO)c1=O	Not significant	–
COc1ccc(-c2nn(CCO)c(=O)c(C(C)=O)c2-c2ccc(OC)cc2)cc1	Not significant	–
CC(C)C(=O)c1c(-c2ccc(Cl)cc2)c(-c2ccc(Cl)cc2)nn(CCO)c1=O	Not significant	–
Oc1nnc(-c2ccccc2)c(-c2ccccc2)c1-c1ccc(Cl)cc1	Not significant	–
CC(=O)c1c(-c2ccc(Cl)cc2)c(-c2ccc(Cl)cc2)nn(CC2CO2)c1=O (configuration not stated)	Not significant	–
COc1ccc(-c2c(-c3ccccc3)c(-c3ccccc3)nn(CCO)c2=O)cc1	Not significant	–
C/C(=N\N)c1c(O)nnc(-c2ccccc2)c1-c1ccccc1	Not significant	–
COc1ccccc1-c1c(-c2ccccc2)c(-c2ccccc2)nn(CCO)c1=O	Not significant	–
Cc1ccc(-c2nn(CCO)c(=O)c(-c3ccccc3)c2-c2ccc(C)cc2)cc1	Not significant	–
O=c1cc(-c2ccc(Cl)cc2)c(-c2ccc(Cl)cc2)nn1CCO	Not significant	–
COC(=O)Cn1nc(-c2ccc(Cl)cc2)c(-c2ccc(Cl)cc2)c(C(C)=O)c1=O	Not significant	–
O=C(O)c1c(O)nnc(-c2ccc(Cl)cc2)c1-c1ccc(Cl)cc1	Not significant	–
O=c1c(-c2ccc3ccccc3c2)c(-c2ccccc2)c(-c2ccccc2)nn1CCO	Not significant	–
N#Cc1c(-c2ccc(Cl)c(Cl)c2)c(-c2ccc(Cl)c(Cl)c2)nn(CCO)c1=O	Not significant	–
O=c1c(-c2ccc(Br)cc2)c(-c2ccccc2)c(-c2ccccc2)nn1CCO	Not significant	–
N#Cc1c(-c2ccccc2Cl)c(-c2ccccc2Cl)nn(CCO)c1=O	Not significant	–

SMILES	BP (Rattus norvegicus [1])	also measured
CC(=O)c1c(-c2ccc(Cl)cc2)c(-c2ccc(Cl)cc2)nn(CCN2C(=O)c3ccccc3C2=O)c1=O	Not significant	–
CC(=O)c1c(O)nnc(-c2ccc(Cl)cc2)c1-c1ccc(Cl)cc1	Not significant	–
COc1ccccc1-c1c(O)nnc(-c2ccccc2)c1-c1ccccc1	Not significant	–
N#Cc1c(O)nnc(-c2ccccc2Cl)c1-c1ccccc1Cl	Not significant	–
CC(=O)c1c(-c2ccc(O)cc2)c(-c2ccc(O)cc2)nn(CCO)c1=O	Not significant	–
CC(=O)c1c(-c2ccc(Cl)cc2)c(-c2ccc(Cl)cc2)nn(CCCl)c1=O	Not significant	–
CCCC(=O)c1c(O)nnc(-c2ccc(Cl)cc2)c1-c1ccc(Cl)cc1	Not significant	–
COC(=O)Cn1nc(-c2ccc(Cl)cc2)c(-c2ccc(Cl)cc2)c(C#N)c1=O	Not significant	–
N#Cc1c(-c2ccc(Cl)cc2)c(-c2ccc(Cl)cc2)nn(CCCl)c1=O	Not significant	–
O=c1c(-c2cccc(Cl)c2)c(-c2ccccc2)c(-c2ccccc2)nn1CCO	Not significant	–
CCOC(=O)NCCn1nc(-c2ccc(Cl)cc2)c(-c2ccc(Cl)cc2)c(C(C)=O)c1=O	Not significant	–
CC(=O)c1c(-c2ccc(O)cc2)c(-c2ccc(O)cc2)nn(CC[n+]2ccccc2)c1=O	Not significant	–
COc1cccc(-c2c(-c3ccccc3)c(-c3ccccc3)nn(CCO)c2=O)c1	Not significant	–
CCOC(=O)CCCn1nc(-c2ccccc2)c(-c2ccccc2)c(C(C)=O)c1=O	Not significant	–
O=C(O)c1c(-c2ccc(Cl)cc2)c(-c2ccc(Cl)cc2)nn(CCO)c1=O	Not significant	–
CC(=O)c1c(-c2ccc(Cl)cc2)c(-c2ccc(Cl)cc2)nn(CCCCCCN2C(=O)c3ccccc3C2=O)c1=O	Not significant	–
N#Cc1c(O)nnc(-c2ccc(Br)cc2)c1-c1ccc(Br)cc1	Not significant	–
CC(=O)c1c(-c2ccc(OCc3ccccc3)cc2)c(-c2ccc(OCc3ccccc3)cc2)nn(CCO)c1=O	Not significant	–
